Bioassay records as filed in PubChem BioAssay.
L major viab: Leishmania major promastigote growth inhibition, primary screen; inhibition, % at 10 µM; Leishmania major promastigotes, resazurin fluorescence viability; 200,000 compounds, 9% hits; in the data active means inhibition above about 50%;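 further: promastigotes grown with compound for 44 hours at 28 °C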
HSF1 inh: HSF1 inhibitors in luciferase reporter cells, primary screen, cell-based, NIH3T3, luminescence | NIH3T3-HGL HSE-luciferase, MG132-induced, luminescence 8 h; active compounds read low | activity change, negative = inhibition, % at 7.5 µM (by protocol) | 300,000 compounds, 0.77% hits;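 active means more than half of replicate wells show activity change below -50%, luminescence cut by over half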;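 further: luciferase reports HSF-1 transcriptional activity via heat shock element; 0% = median of DMSO wells and -100% = zero luminescence signal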
T cruzi repl: inhibitors of intracellular T. cruzi growth, primary screen, luminescence, NIH3T3 host cells; T. cruzi beta-gal in NIH3T3, 90 h; 300,000 compounds, 1.4% hits; inhibition, % (no concentration beside the values); AID 1885, 2009;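 active means mean inhibition across valid replicates above about 55%, limit read from the data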;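 further: signal also drops with host cell toxicity which is not excluded here; 0% = plate median of DMSO wells and 100% = zero luminescence signal; higher percent means less beta-gal luminescence so fewer parasites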
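Test system: β-gal T. cruzi (Tulahuen C4) inside NIH/3T3 cells / Quantity: 5,000 cells/well / Measured by: luminescence from GalScreen with 0.05% NP40, read after 60 min / Medium: DMEM plus 2% FBS / Measure: parasite load inhibition, % / Reagent: Tulahuen C4 trypomastigotes, 5000/well / Schedule: co-culture of at least 90 h after 3 h attachment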
Hsp70 act: Hsp70 transcriptional activators, primary screen, cell-based, HeLa, Hsp70 promoter luciferase, luminescence, 10 µM; HeLa Hsp70 promoter luciferase reporter; scaled: vehicle 0, proteasome-inhibitor control 100%; activation, % at 10 µM; 200,000 compounds, 0.04% hits; AID 1203, 2008;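 active means activation above the mean across all tested compounds plus 3 SD, cutoff set per campaign, cut at about 5.5% in these data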;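 further: 100% = MG132 at 30 µM as the positive control and 0% = DMSO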
HSF1 activator: HSF-1 activators, primary screen, NIH3T3-HGL cells, MG132 stress, luminescence, single point. 300,000 compounds, 1.7% hits. activation, % at 9 µM. NIH3T3-HGL HSF-1 luciferase reporter, 8 h; 100% = twice DMSO control signal;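 active means mean replicate activation of at least 50% with a set share of replicates each reaching 50%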;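 further: 0% = median of the neutral control wells and 100% = twice that signal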
Active calls of the source: *. The full list was thinned out, with hits kept by preference.

Screening CC(C)COc1ccc(CNC(=S)N/N=C/c2ccc([N+](=O)[O-])cc2)cc1 returned L major viab 2, HSF1 inh 6, T cruzi repl 24, Hsp70 act 0 and HSF1 activator -2.
Screening Cc1ccc2nc(NC(=O)c3cccc(-c4cc5ccccc5oc4=O)c3)sc2c1 returned L major viab -2, HSF1 inh -5, T cruzi repl 64*, Hsp70 act 0 and HSF1 activator -3.
CCOP(=O)(OCC)C(NC(=O)c1cccs1)C(F)(F)F (stereo not given) was read as L major viab -4, HSF1 inh -4, T cruzi repl -2, Hsp70 act 0 and HSF1 activator -5.
CCOC(=O)N1CCC(N2C(=O)c3ccc(C(=O)Nc4ccc(OC)cc4)cc3C2=O)CC1 was read as HSF1 inh 3, T cruzi repl -11 and HSF1 activator 3.
For O=C(O)CCCCCN1C(=O)CSC1=S the results were L major viab 36, HSF1 inh -26, T cruzi repl 39, Hsp70 act 0 and HSF1 activator -32.
`Cn1nnnc1SCCNC/C=C/c1ccccc1` gave L major viab 32, HSF1 inh 18, T cruzi repl -4, Hsp70 act -1 and HSF1 activator 77*.
For CC(C)(C)c1ccc(S(=O)(=O)O/N=C2/CCCCC2c2ccc([N+](=O)[O-])cc2[N+](=O)[O-])cc1 (stereo not given) the results were L major viab 53*, HSF1 inh 25, T cruzi repl 21, Hsp70 act 0 and HSF1 activator 39.
For Nc1c(-c2ccc(Cl)cc2)nnn1-c1ccccc1 the results were L major viab 1, HSF1 inh 38, T cruzi repl -2, Hsp70 act 0 and HSF1 activator 58*.
For O=[N+]([O-])c1ccccc1/C=C/c1ccc2ccccc2n1 the results were HSF1 inh 52, T cruzi repl -11 and HSF1 activator 98*.
`Cc1cccc(C)c1NC(=O)C(C)N1CCCC1` (stereo not given) gave HSF1 inh 21, T cruzi repl 1 and HSF1 activator 75*.
For CCNc1nc(NCC)n2c(SCC(=O)N(CC)C3CCCCC3)nnc2n1 the results were L major viab 10, HSF1 inh -20, T cruzi repl 13, Hsp70 act 0 and HSF1 activator -29.
For CCOC(=O)C1CCCN(CCC(=O)Nc2ccccc2)C1 (stereo not given) the results were L major viab -3, HSF1 inh 3, T cruzi repl -11, Hsp70 act 0 and HSF1 activator 3.
For Cc1ccc(Cl)cc1NC(=O)C1CCCN(S(C)(=O)=O)C1 (stereo not given) the results were HSF1 inh 1, T cruzi repl 9 and HSF1 activator -1.
CCC(C)[C@H](NC(=O)C1(c2ccccc2)CCN(C(=O)OC(C)(C)C)CC1)C(=O)N[C@@H](C(=O)O)c1ccccc1 (stereo not given in full) was read as HSF1 inh -2, T cruzi repl 6 and HSF1 activator -11.
CCC(=O)N1CCN(c2ccccc2NC(=S)NC(=O)c2cccc([N+](=O)[O-])c2)CC1 was read as L major viab 61*, HSF1 inh -1, T cruzi repl 10, Hsp70 act 0 and HSF1 activator 0.
Screening OC(CN1CCN(c2ccccc2)CC1)c1c[nH]c2ccccc12 (stereo not given) returned L major viab 4, HSF1 inh 10, T cruzi repl -15, Hsp70 act 0 and HSF1 activator 16.
For c1ccc(-c2csc(Nc3nc(N4CCOCC4)nc(N4CCOCC4)n3)n2)cc1 the results were L major viab 2, HSF1 inh -28, T cruzi repl 61*, Hsp70 act 0 and HSF1 activator -36.
`COc1ccc(Cl)cc1C(=O)Nn1c(-c2cccs2)nc2ccccc2c1=O` gave L major viab 61*, HSF1 inh -8, T cruzi repl 24, Hsp70 act 0 and HSF1 activator 5.
COc1cc(NC(=O)c2cc3c(Cl)nc4ccccc4c3s2)cc(OC)c1OC was read as L major viab 57*, HSF1 inh -14, T cruzi repl -6, Hsp70 act 0 and HSF1 activator -27.
`O=C(Nc1cccc(C(=O)Nc2ccc(F)cc2F)c1)c1ccccc1` gave HSF1 inh 2, T cruzi repl -1 and HSF1 activator 8.
Screening COc1ccc(CN2C(=O)c3ccccc3C2=O)cc1C(=O)Nc1ccccc1N1CCOCC1 returned L major viab 6, HSF1 inh 7, T cruzi repl -24, Hsp70 act 0 and HSF1 activator 0.
Screening COc1ccc(N2CCN(C(=O)NCc3cccc(OC)c3)CC2)cc1 returned HSF1 inh -9, T cruzi repl 7 and HSF1 activator 12.
For O=C(CCS(=O)(=O)c1ccccc1)Nc1nc(-c2ccccn2)cs1 the results were L major viab 92*, HSF1 inh -24, T cruzi repl -108, Hsp70 act 0 and HSF1 activator -39.
Screening Cc1cc(C)n(CC(C)NCc2cn[nH]c2-c2ccc(C)c(C)c2)n1 (stereo not given) returned L major viab 19, HSF1 inh -1, T cruzi repl -1, Hsp70 act 0 and HSF1 activator 4.
Cc1cc(C)c(NC(=O)CN(C2CCCCC2)C2CCCCC2)c(C)c1 was read as L major viab 96*, HSF1 inh 6, T cruzi repl 18, Hsp70 act 0 and HSF1 activator -15.
`O=C(O)c1nc(-c2ccccc2)n(-c2ccccc2)n1` gave L major viab -5, HSF1 inh -7, T cruzi repl 2, Hsp70 act 0 and HSF1 activator -8.
For O=C(NCc1ccc2c(c1)OCO2)c1nc(S(=O)(=O)Cc2ccccc2F)ncc1Cl the results were HSF1 inh 107, T cruzi repl -1 and HSF1 activator 84*.
O=C(CCN1CCC(c2ccccc2)C1)c1ccc2c(c1)OCCO2 (stereo not given) was read as L major viab 101*, HSF1 inh -5, T cruzi repl 23, Hsp70 act 0 and HSF1 activator -3.
For O=C(Nc1nnc(-c2cccnc2)o1)c1cccc(Cl)c1 the results were L major viab 55*, HSF1 inh 1, T cruzi repl -26, Hsp70 act 0 and HSF1 activator 3.
Cc1ccc(Nc2nc(/N=C/NO)n[nH]2)cc1C was read as L major viab -3, HSF1 inh -2, T cruzi repl -4, Hsp70 act 0 and HSF1 activator -9.
For CCOC(=O)c1c(NC(=O)CC2SC(N)=NC2=O)sc2c1CCCC2 (stereo not given) the results were L major viab 1, HSF1 inh 4, T cruzi repl 15, Hsp70 act 0 and HSF1 activator 6.
CCC(C)n1c(SC(C)C#N)nc2ccccc2c1=O (stereo not given) was read as L major viab -4, HSF1 inh -85*, T cruzi repl 11, Hsp70 act 0 and HSF1 activator -88.
`COc1ccccc1/C=C/C(=O)NCC(=O)N/N=C(\CCC(=O)O)c1ccccc1` gave L major viab 99*, HSF1 inh 3, T cruzi repl -18, Hsp70 act 0 and HSF1 activator 8.
